# ChEMBL document CHEMBL1157197, “Design, synthesis and trypanocidal activity of lead compounds based on inhibitors of parasite glycolysis” (Bioorg Med Chem, 2008)
# Columns and labels:
# [1] = molecular target: T1, ATP-dependent 6-phosphofructokinase (Trypanosoma brucei) (UniProt O15648); assay: Inhibition of Trypanosoma brucei phosphofructokinase assessed as enzyme residual activity at 1 mM
# T1 sequence (whole entry): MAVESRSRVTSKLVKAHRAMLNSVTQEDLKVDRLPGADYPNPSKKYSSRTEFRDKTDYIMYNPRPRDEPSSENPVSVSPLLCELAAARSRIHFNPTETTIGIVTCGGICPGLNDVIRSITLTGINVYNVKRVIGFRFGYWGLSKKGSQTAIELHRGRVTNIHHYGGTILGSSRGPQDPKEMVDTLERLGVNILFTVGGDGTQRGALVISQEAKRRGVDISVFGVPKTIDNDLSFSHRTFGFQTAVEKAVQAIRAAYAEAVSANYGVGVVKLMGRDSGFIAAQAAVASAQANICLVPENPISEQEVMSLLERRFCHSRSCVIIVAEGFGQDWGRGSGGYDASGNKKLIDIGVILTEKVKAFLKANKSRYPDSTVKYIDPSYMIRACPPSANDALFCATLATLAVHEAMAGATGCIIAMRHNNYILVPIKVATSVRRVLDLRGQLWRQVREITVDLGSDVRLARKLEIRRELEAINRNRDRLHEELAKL
# Trypanosoma brucei = assay: Antiparasitic activity against Trypanosoma brucei strain 427; assay type: functional; settings: read-out: ED50 (the source's name)
# Procedure, shortened: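 Cultured bloodstream-form Trypanosoma brucei brucei strain 427 exposed to compounds in vitro; ED50 reported.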
# [2] = molecular target: T2, ATP-dependent 6-phosphofructokinase (Trypanosoma brucei, UniProt O15648); assay: Inhibition of Trypanosoma brucei phosphofructokinase
# T2 sequence (O15648 whole entry): T1 sequence (whole entry)
# [3] = molecular target: T3, Pyruvate kinase (Leishmania mexicana) (UniProt Q27686); assay: Inhibition of Leishmania mexicana pyruvate kinase assessed as enzyme residual activity at 5 mM
# T3 sequence (whole entry): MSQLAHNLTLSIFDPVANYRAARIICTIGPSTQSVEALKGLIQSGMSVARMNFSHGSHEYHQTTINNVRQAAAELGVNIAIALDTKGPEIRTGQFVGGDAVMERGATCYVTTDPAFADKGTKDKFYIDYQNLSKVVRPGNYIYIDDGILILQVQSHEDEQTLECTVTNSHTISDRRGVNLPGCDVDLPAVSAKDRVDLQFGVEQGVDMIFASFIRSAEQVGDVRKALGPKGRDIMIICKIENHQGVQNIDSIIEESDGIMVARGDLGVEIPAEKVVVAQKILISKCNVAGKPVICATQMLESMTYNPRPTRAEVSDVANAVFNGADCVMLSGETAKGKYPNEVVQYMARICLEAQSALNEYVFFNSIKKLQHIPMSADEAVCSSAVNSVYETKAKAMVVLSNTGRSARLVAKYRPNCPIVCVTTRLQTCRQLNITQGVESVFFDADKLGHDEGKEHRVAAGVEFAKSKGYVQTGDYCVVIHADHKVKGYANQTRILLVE
# [4] = molecular target: T1, ATP-dependent 6-phosphofructokinase (Trypanosoma brucei); assay: Inhibition of Trypanosoma brucei phosphofructokinase assessed as enzyme residual activity at 5 mM
Compound,Activity [1] [%],EC50 (Trypanosoma brucei) [µM],IC50 [2] [µM],Activity [3] [%],Activity [4] [%]
O=C(NCc1ccc(Cl)c(Cl)c1)[C@H]1O[C@H](CNCc2ccc(Cl)c(Cl)c2)[C@@H](O)[C@@H]1O,0.9,30,23,,
C=CCNC(=O)[C@H]1O[C@H](CNCc2ccc(Cl)c(Cl)c2)[C@@H](O)[C@@H]1O,2,110,50,,
OC[C@H]1O[C@H](CNCc2ccc(Cl)c(Cl)c2)[C@@H](O)[C@@H]1O,,130,410,43,5
O=C(NC1CCCCCC1)[C@H]1O[C@H](CNCc2ccc(Cl)c(Cl)c2)[C@@H](O)[C@@H]1O,4.7,35,80,88.2,
